Assay results pooled from the literature.
Protocols differ between the studies behind these lines. pEC50, pIC50, pKd, pKi: −log10 of the molar value.
Cnr2: Cannabinoid receptor 2 (Cnr2, Mus musculus, UniProt P47936)
G protein-coupled receptor 88: G protein-coupled receptor 88 (Homo sapiens, UniProt Q9GZN0)
mreB: mreB (Escherichia coli, UniProt P0A9X4)
CTSL: Procathepsin L (CTSL, Homo sapiens, UniProt P07711)
pol: pol (Feline immunodeficiency virus, UniProt P16088)

CCOC(=O)C(CC)(CCCSCCOCCOCCNc1ccc([N+](=O)[O-])c2nonc12)NC(=O)c1ccc(C2CC2)c(Cc2ccc(F)cc2)n1 (racemic)  pKi (Cnr2; ligand displacement, radioligand; cell membranes): 7.14
CCCc1ccc(-c2ccc([C@@H](CO)C(=O)N[C@H](C)c3ccccc3)cc2)cc1  pEC50 (G protein-coupled receptor 88; cAMP, agonist, TR-FRET): 6.86
NC1CCCCc2c1[nH]c1cc(Cl)c(Cl)cc21 (stereo not shown)  pIC50 (mreB; ATPase activity, inhibitor, absorbance): 4.54
CCOC(=O)[C@](CC)(CCC[S+]([O-])CCOCCOCCNC(=O)OC(C)(C)C)NC(=O)c1ccc(C2CC2)c(Cc2ccc(F)cc2)n1 (stereo partly shown)  pEC50 (Cnr2; cAMP, agonist): 7.19
CC[C@H](NC(=O)OCc1ccccc1)C(=O)N[C@H](C(=O)N[C@@H](Cc1ccccc1)C(=O)N(C)N(C#N)CCC(N)=O)C(C)(C)C  pKi (CTSL; enzyme activity, inhibitor): 6.91
CC[C@H]1NC(=O)[C@@H]2CSC(=N2)[C@H](Cc2ccccc2)N(C)C(=O)[C@@H]2CCCN2C(=O)[C@H](C(C)C)N(C)C(=O)[C@H](Cc2ccccc2)OC(=O)[C@H](C)[C@@H](C)NC(=O)[C@@H]([C@@H](C)O)NC(=O)[C@@H](CC(C)C)N(C)C(=O)[C@@H]2CSC1=N2  pIC50 (CTSL; enzyme activity, inhibitor): 4.69
Cc1ccnc2c1NC(=O)c1cccnc1N2C1CC1  pKd (pol; binding, SPR): 3.73
C[C@H](N)Cn1ncc2ccc3c(c21)CCCO3  pIC50 (Alpha-1B adrenergic receptor (Adra1b, Rattus norvegicus, UniProt P15823); ligand displacement, radioligand): 4.13
CCOC(=O)C(CC)(CCCSCCOCCOCCOCCNC(=O)OC(C)(C)C)NC(=O)c1ccc(C2CC2)c(Cc2ccc(F)cc2)n1 (stereo not shown)  pEC50 (Cnr2; cAMP, agonist): 7.68
Cc1cc(/C=C/C#N)cc(C)c1Nc1ccnc(Nc2ccc(C#N)cc2)n1  pKd (pol; binding, SPR): 4.80
NC1CCCCc2c1[nH]c1ccc(Br)cc21 (stereo not shown)  pIC50 (mreB; ATPase activity, inhibitor, absorbance): 4.36
CCOC(=O)c1c(NCc2ccc(SC)cc2)c2cccc(C)c2[nH]c1=O  pIC50 (Anoctamin-2 (ANO2, Homo sapiens, UniProt Q9NQ90); ion flux, inhibitor): 6.00
CC(C)c1cccc(NC(=O)C2CC(=O)Nc3ccccc32)c1 (stereo not shown)  pIC50 (CTSL; enzyme activity, inhibitor, FRET): 4.78
CC[C@H](C)COc1ccc([C@@H](CO)C(=O)N[C@H](C)c2ccccc2)cc1  pEC50 (G protein-coupled receptor 88; cAMP, agonist, TR-FRET): 5.70
N[C@@H](CCP(=O)(O)O)C(=O)O  pEC50 (Metabotropic glutamate receptor 7 (Grm7, Rattus norvegicus, UniProt P35400); calcium signal, agonist): 3.93
O=[As](O)(O)c1ccc(Cc2ccc([As](=O)(O)O)cc2)cc1  pKi (Autotaxin (ENPP2, Homo sapiens, UniProt Q13822); enzyme activity, inhibitor, absorbance): 7.32
Cc1nonc1Cn1nnc2c(N3CC[C@H](O)C3)nc(C(C)(C)C)nc21  pEC50 (Cnr2; cAMP, agonist): 9.70
O=C(/C=C/c1cccc(S(=O)(=O)Nc2ccccc2)c1)NO  pKd (Histone deacetylase 4 (HDAC4, Homo sapiens, UniProt P56524); cell-free assay): < 4.52
C=CC(O)CO (stereo not shown)  pIC50 (Cytochrome P450 2E1 (Cyp2e1, Rattus norvegicus, UniProt P05182); enzyme activity, inhibitor; Fischer 344 rat, liver microsomes; 30 min): 3.00
CC(NCCCNC(=O)c1cc(Cl)c(Cl)s1)c1cc2cc(Br)ccc2[nH]1 (stereo not shown)  pIC50 (mreB; ATPase activity, inhibitor, absorbance): 5.22
CCCCCCC(C)(C)c1ccc([C@@H]2C[C@H](O)CC[C@H]2CCCO)c(O)c1  pEC50 (Cnr2; cAMP, agonist): 10.30
Cc1nc([C@@](C)(CC2CC2)NC(=O)c2cc(OCC(F)(F)F)c(C3CC3)cn2)no1  pKi (Cnr2; ligand displacement, radioligand; cell membranes): 8.22
O=P(O)(O)Oc1ccccc1OP(=O)(O)O  pIC50 (Signal transducer and activator of transcription 5B, SH2 (STAT5B, Homo sapiens, UniProt P51692); ligand displacement, FP): 5.71
CCOC(=O)C(CC)(CCCSCCOCCOCCOCCOCCNC(=O)OC(C)(C)C)NC(=O)c1ccc(C2CC2)c(Cc2ccc(F)cc2)n1 (stereo not shown)  pKi (Cnr2; ligand displacement, radioligand; cell membranes): 7.03
NC(=O)[C@@H]1CC(F)(F)CN1C(=O)c1ccc(N2CC(F)(F)C2)c(OCC2CC2)n1  pEC50 (Cnr2; cAMP, agonist): 8.52
